UBC13 polyUb – UBC13 polyubiquitin chain formation inhibitors, primary screen, biochemical, TR-FRET, uHTS | inhibition, % at 20 µM | 330,000 tested, 0.47% active; in the data active = inhibition above about 45%, passing the limit was not always enough
ZTA DNA inh – blocks Epstein-Barr virus ZTA, an EBNA-1 counter-screen; ZTA-DNA binding, fluorescence polarization; inhibition, % at 11 µM; P03206; 320,000 tested, 0.15% active; in the data active = inhibition above about 33%
PfM18AAP inh – PfM18AAP inhibitors, malaria aminopeptidase, primary screen, biochemical, QFRET, recombinant enzyme; M18 aspartyl aminopeptidase (Plasmodium falciparum 3D7); H-Glu-NHMec fluorogenic cleavage; inhibition, % at 7.35 µM; 290,000 tested, 1.2% active; AID 1822, 2009;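 active = inhibition above the campaign mean inhibition over all tested compounds plus 3 SD, cut at about 28% in these data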
Apaf1 inhib – inhibitors of human Apaf-1 apoptosome, primary screen, biochemical, DEVD-Rh110 fluorescence, uHTS. Apoptotic protease-activating factor 1 (Homo sapiens), O14727. reconstituted apoptosome caspase-3 activity. inhibition, % at 20 µM. 330,000 tested, 0.71% active; active = inhibition of at least 40% at 20 µM
Target sequence (O14727 whole entry, looked up): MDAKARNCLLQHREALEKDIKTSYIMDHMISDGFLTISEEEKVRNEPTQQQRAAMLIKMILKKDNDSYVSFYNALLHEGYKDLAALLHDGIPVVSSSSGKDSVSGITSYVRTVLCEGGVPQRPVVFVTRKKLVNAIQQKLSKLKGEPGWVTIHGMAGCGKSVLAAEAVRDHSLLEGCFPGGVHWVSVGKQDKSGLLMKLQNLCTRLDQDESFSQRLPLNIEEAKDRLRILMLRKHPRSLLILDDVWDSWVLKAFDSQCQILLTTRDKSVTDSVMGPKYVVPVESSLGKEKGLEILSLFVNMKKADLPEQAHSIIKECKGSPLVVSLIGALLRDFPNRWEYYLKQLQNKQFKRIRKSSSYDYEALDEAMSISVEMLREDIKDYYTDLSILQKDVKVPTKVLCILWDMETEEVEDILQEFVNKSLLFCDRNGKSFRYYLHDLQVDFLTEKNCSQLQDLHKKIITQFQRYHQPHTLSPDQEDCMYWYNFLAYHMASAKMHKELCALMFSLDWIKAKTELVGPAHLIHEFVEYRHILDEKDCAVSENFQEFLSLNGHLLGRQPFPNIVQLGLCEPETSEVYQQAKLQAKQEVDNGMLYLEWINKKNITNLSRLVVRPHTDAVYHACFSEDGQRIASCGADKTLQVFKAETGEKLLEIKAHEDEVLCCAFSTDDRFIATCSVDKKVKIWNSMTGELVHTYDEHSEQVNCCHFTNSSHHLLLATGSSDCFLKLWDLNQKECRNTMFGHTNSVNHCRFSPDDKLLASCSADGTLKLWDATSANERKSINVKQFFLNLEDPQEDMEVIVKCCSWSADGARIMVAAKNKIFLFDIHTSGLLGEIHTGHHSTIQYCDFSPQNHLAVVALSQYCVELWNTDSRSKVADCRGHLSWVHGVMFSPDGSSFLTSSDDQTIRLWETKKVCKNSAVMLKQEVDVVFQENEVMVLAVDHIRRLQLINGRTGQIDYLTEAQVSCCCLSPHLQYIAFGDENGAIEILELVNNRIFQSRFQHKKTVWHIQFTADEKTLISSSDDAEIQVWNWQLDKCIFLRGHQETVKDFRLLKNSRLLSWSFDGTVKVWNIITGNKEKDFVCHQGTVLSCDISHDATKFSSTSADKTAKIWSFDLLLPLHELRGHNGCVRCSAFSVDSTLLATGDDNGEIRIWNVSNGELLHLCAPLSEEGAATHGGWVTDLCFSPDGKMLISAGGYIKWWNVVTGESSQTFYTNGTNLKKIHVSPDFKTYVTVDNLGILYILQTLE
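Material: cell-free apoptosome with Apaf-1, procaspase-3 and caspase-9; Buffer or medium: Hepes pH 7.5 with detergent and BSA; Reagent: cytochrome c trigger plus (Z-DEVD)2-Rh110 caspase-3 substrate; Times: compound with Apaf-1, dATP, procaspase-3 30 min, then 50 min reaction, room temperature; Technique: Rh110 fluorescence intensity.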
PfG6PD inh – PfG6PD enzyme inhibitors, primary screen, biochemical, fluorescence intensity, uHTS. AID 504690, 2011. PfGluPho enzyme, NADPH resazurin-diaphorase fluorescence. 350,000 tested, 0.78% active. glucose-6-phosphate dehydrogenase-6-phosphogluconolactonase (Plasmodium falciparum 3D7). inhibition, % at 20 µM;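 active = inhibition reaching at least a set limit at 20 µM in the primary screen, cut at about 59% in these data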
EBNA-1 inh – EBNA-1 DNA-binding inhibitors, primary screen, biochemical, fluorescence polarization | inhibition, % at 14.8 µM | 300,000 tested, 0.34% active; in the data active = inhibition above about 28%
Apaf-1 inh conf2 – Apaf-1 inhibitors, single-dose retest, confirmation, biochemical, fluorescence, DEVD-Rh110, 20 µM; shares compounds with Apaf1 inhib; reconstituted apoptosome, caspase-3 DEVD-Rh110 fluorescence; inhibition, % at 20 µM; 1,800 tested, 25% active; AID 504614, 2011;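 active = mean inhibition of at least 40% at 20 µM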
Rh110 quench – Rh110 fluorescence interference by putative Apaf-1 inhibitors, confirmation, artefact control for Apaf-1 inhibitor project, biochemical, 20 µM | shares compounds with Apaf1 inhib | quenched caspase reaction | activation (fluorescence interference), % at 20 µM | 1,800 tested, under 10 active | AID 504615, 2011;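 active = signal rise of 40% or more at 20 µM, treated as a fluorescence artifact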
Apaf1 inh interf – fluorescence interference of Apaf-1 inhibitor hits, dose response, artefact control for Apaf-1 inhibitor project. fluorescence interference counterscreen, Apaf-1 assay format. AID 588538, 2011. IC50, µM. 460 tested, under 10 active. shares compounds with Apaf1 inhib; call rule not given here
Of the large screens only hits and unclear results are named; the others gave an inactive call (follow-up assays come after a bar, where shown). Most compounds without a hit are left out; they make up all but 2.9% or so of the library.

Cn1c(N)c(C(=O)Nc2ccccc2F)sc1=S	none
COc1ccc(-c2nc3nc(C)c(Cc4ccccc4)c(=O)n3[nH]2)cc1	Apaf1 inhib 49 | Apaf-1 inh conf2 47 | Rh110 quench inactive
Cc1ccc(NC(=O)/C(=C/c2cccs2)NC(=O)c2ccco2)cc1	none
COC(=O)C[C@@H]1C[C@@H]2c3cc(NS(=O)(=O)c4ccc(F)cc4)ccc3O[C@@H]2[C@@H](CO)O1	none (no result: UBC13 polyUb, ZTA DNA inh, PfM18AAP inh, Apaf1 inhib, EBNA-1 inh)
O=c1c2ccccc2nc(SCc2ccccc2)n1CC1CCCO1 (stereo unspecified)	none
Cc1nn2c(-c3ccncc3)nnc2c2ccccc12	Apaf1 inhib 73.6 | Apaf-1 inh conf2 85.6 | Rh110 quench inactive | Apaf1 inh interf inactive
CCCCn1c(N)c(N(CC)C(=O)c2cccc(OC)c2)c(=O)[nH]c1=O	none
O=C(COc1ccc(Cl)cc1)OCc1ccc(Cl)cc1	none (no result: UBC13 polyUb, ZTA DNA inh, PfM18AAP inh, Apaf1 inhib, EBNA-1 inh)
CCCc1cc(=O)oc2c3c(c4c(c12)OC(C)(C)C=C4)OC(C)C(C)C3O (stereo unspecified)	Apaf1 inhib 52.7 | Apaf-1 inh conf2 47.1 | Rh110 quench inactive | Apaf1 inh interf inactive
CC1=NN(c2ccc(C(F)(F)F)cn2)C(=O)C1	Apaf1 inhib 62.0 | Apaf-1 inh conf2 61.2 | Rh110 quench inactive | Apaf1 inh interf inactive
CCOC(=O)c1nn(-c2ccc(C)c(C)c2)c(=O)c2c(N)scc12	Apaf1 inhib 56.3 | Apaf-1 inh conf2 41.0 | Rh110 quench inactive | Apaf1 inh interf inactive
CC(=O)N1CCN(CC(=O)NC(=O)Nc2ccc3c(c2)OCCO3)CC1	none (no result: PfM18AAP inh)
CCC1CCCCN1C(=O)COc1ccc(N(C)S(=O)(=O)c2ccc(C)cc2)cc1 (stereo unspecified)	Apaf1 inhib 51 | Apaf-1 inh conf2 inactive | Rh110 quench inactive
O=C(OCCOc1cccc(Cl)c1)c1ccc2ncsc2c1	none
CCCCCCSc1cc(-c2nc3cnccn3c2NCCCC)ccc1OC	Apaf1 inhib 46.1 (no result: ZTA DNA inh, PfM18AAP inh, EBNA-1 inh) | Apaf-1 inh conf2 inactive | Rh110 quench inactive
O=C(Nc1ccc(Br)cc1)NC1CCCCCCC1	none
Cc1ccc(NC(=O)COC(=O)c2ccco2)cc1S(=O)(=O)N1CCCCC1	none (no result: UBC13 polyUb, ZTA DNA inh, PfM18AAP inh, Apaf1 inhib, EBNA-1 inh)
O=C(C(Cc1ccccc1)N1C(=O)c2ccccc2C1=O)N1c2ccccc2CCc2ccccc21 (stereo unspecified)	Apaf1 inhib 40.2 | Apaf-1 inh conf2 inactive | Rh110 quench inactive
CCOc1ccccc1N1CCN(C(=O)C2c3ccccc3Oc3ccccc32)CC1	Apaf1 inhib 40.9 | Apaf-1 inh conf2 40.2 | Rh110 quench inactive | Apaf1 inh interf inactive
Cc1ccc(S(=O)(=O)N(CC(=O)Nc2cccnc2)c2ccccc2C)cc1	none
COc1ccc(C2=NS(=O)(=O)N(C)C(C(=O)NC3CCCCC3)=C2)cc1OC	none
COc1ccc(S(=O)(=O)NCc2ccc3c(c2)cc(C)n3C)cc1	Apaf1 inhib 51 | Apaf-1 inh conf2 inactive | Rh110 quench inactive
Cc1cccc(NC(=O)CC2Nc3cccc4cccc(c34)NC2=O)c1 (stereo unspecified)	Apaf1 inhib 70.6 | Apaf-1 inh conf2 inactive | Rh110 quench inactive
CCNC1=C(Cl)C(=O)c2ccccc2C1=O	Apaf1 inhib 51 | Apaf-1 inh conf2 inactive | Rh110 quench inactive
CCOc1ccc(NC(=O)CN(C)C(=O)c2ccc(COc3ccccc3)cc2)cc1OCC	Apaf1 inhib 47.9 (no result: PfM18AAP inh, EBNA-1 inh) | Apaf-1 inh conf2 40.1 | Rh110 quench inactive | Apaf1 inh interf inactive
COCc1ccc(CN2CCC(C(=O)Nc3cccc(-c4cccc(Cl)c4)c3)CC2)o1	Apaf1 inhib 49.3 | Apaf-1 inh conf2 inactive | Rh110 quench inactive
CCSc1c(-c2ccccc2)nc2c(C)cccc2c1C(=O)O	none
CC(=O)N1CSCC1C(=O)NNS(=O)(=O)c1ccccc1 (stereo unspecified)	none
CC1CCN(c2ccc(-c3cccc(NC(=O)c4ccco4)c3)nn2)CC1	none (no result: PfM18AAP inh)
COCCn1c(=NC(=O)c2sc3ccccc3c2Cl)sc2cc(S(N)(=O)=O)ccc21	none
COc1ccc(-c2csc(N3C(=O)C4C5c6ccccc6C(c6ccccc65)[C@@H]4C3=O)n2)cc1 (stereo partly specified)	none
Cc1noc(C)c1COc1ccccc1C(=O)N1CCN(c2cccc(Cl)c2)CC1	Apaf1 inhib 51.8 (no result: PfM18AAP inh, EBNA-1 inh) | Apaf-1 inh conf2 inactive | Rh110 quench inactive
CCOC(=O)c1cc2cc3ccccc3cc2[nH]1	Apaf1 inhib 58.4 | Apaf-1 inh conf2 inactive | Rh110 quench inactive
CCCCNc1c(-c2ccc(OC)c(Sc3ccc(OC)cc3)c2)nc2cnccn12	Apaf1 inhib 43.1 (no result: ZTA DNA inh, PfM18AAP inh, EBNA-1 inh) | Apaf-1 inh conf2 inactive | Rh110 quench inactive
CC1(C)C(C=C(Cl)Cl)C1C(=O)N1CCN(Cc2ccccc2)CC1 (stereo unspecified)	none
CC(C)CCn1c(N)c(S(=O)(=O)c2cccs2)c2nc3ccccc3nc21	Apaf1 inhib 51.2 | Apaf-1 inh conf2 inactive | Rh110 quench inactive
CCOc1cc(CNc2ccc(N3CCCCC3)cc2)cc(Br)c1OCC(=O)NC(C)(C)C	Apaf1 inhib 44.2 | Apaf-1 inh conf2 inactive | Rh110 quench inactive
CCCC[n+]1ccn(C2=C([O-])c3ccccc3C(=O)/C2=N\S(=O)(=O)c2ccc(Cl)cc2)c1	Apaf1 inhib 52 | Apaf-1 inh conf2 56 | Rh110 quench inactive | Apaf1 inh interf inactive
Cc1c(C(=O)Nc2ccc(F)cc2)c2ccccn2c1CCc1ccncc1	none
CCOC(=O)c1ccc(NC2=CC(=O)C(=O)c3ccccc32)cc1	Apaf1 inhib 72.3 | Apaf-1 inh conf2 87.6 | Rh110 quench inactive | Apaf1 inh interf inactive
CCC(=O)N(Cc1ccco1)Cc1cc2cc3c(cc2[nH]c1=O)OCO3	none
COc1ccc(C)cc1S(=O)(=O)N1CCCC(C(=O)N2CCN(c3ccccc3)CC2)C1 (stereo unspecified)	none
COc1ccc(CNCC(O)(c2ccc(F)cc2)c2ccc(F)cc2)cc1OC	none
CCc1cccc(C)c1NC(=S)NCc1ccc2c(c1)cc(C)n2C	Apaf1 inhib 55 | Apaf-1 inh conf2 inactive | Rh110 quench inactive
CCN1CCN(c2ccc(S(=O)(=O)N3CCCCC3)cc2NC(=O)/C=C/c2cc(OC)ccc2OC)CC1	Apaf1 inhib 45.5 | Apaf-1 inh conf2 inactive | Rh110 quench inactive
CCOC(=O)c1cnn(-c2cc(C(C)(C)C)nc3c(-c4ccccc4)c(C)nn23)c1N	none
N/C(CSc1ccc(Cl)cc1)=N\S(=O)(=O)c1ccc(Cl)cc1	none
CC1=NN(c2ccccc2)C(=O)/C1=C/C=C/c1ccccc1	none
COc1cc(-c2ccc(Nc3ccccc3C(=O)O)c(OC)c2)ccc1Nc1ccccc1C(=O)O	Apaf1 inhib 47.8 (no result: ZTA DNA inh, EBNA-1 inh) | Apaf-1 inh conf2 49.5 | Rh110 quench inactive | Apaf1 inh interf inactive
Nc1cc2sc(-c3ccc(C(=O)O)cc3)nc2cc1Cl	none

From PubChem
